Reference: ChEMBL document CHEMBL4513216, “Probing the Open Global Health Chemical Diversity Library for Multistage-Active Starting Points for Next-Generation Antimalarials” (ACS Infect Dis, 2020)

Test: Toxicity liver stage against HepG2, at 10uM
Format: cell-based
Set-up: test concentration 10 uM, cell line HepG2-A16-CD81EGFP
Details: human, HepG2-A16-CD81EGFP cells; read-out: INHIBITION
Outline: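 Uninfected HepG2-A16-CD81EGFP cells, 3 × 10^3 per well, 1536-well, plated on prespotted compound at 10 μM final, parasite-free screening media added to match infected plates; puromycin 10 μM positive, DMSO 0.5% negative; run in parallel with 48 h PbLuc assay at 37 °C, 5% CO2; viability by CellTiter-Glo luminescence, normalized to controls.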

Row | SMILES | cytotoxicity at 10 µM [%]
1 | CCOc1cc(C)nc(N2CCN(Cc3nccn3C)CC2)n1 | -4.04
2 | Cc1ccc(C(=O)NC(C)CN2CCCC2=O)c(=O)[nH]1 (stereo not given) | -0.524
3 | CN1CCC2(CCN(C(=O)c3cccnc3)C2)C1 (stereo not given) | -101
4 | Cn1cc2c(n1)C(COCC1CC1)CN(Cc1ccccn1)C2 (stereo not given) | -1.8
5 | Cc1cccc(-c2nc(N)nc3c2CN(C(=O)C2CCCC2)C3C)c1 (stereo not given) | 13.2
6 | Cn1c(-c2ccccc2Cl)nc2cc(C(=O)NCCS(C)(=O)=O)cnc21 | -3.2
7 | CCNC(=O)C1CCN(Cc2ccc(C(=O)Nc3cnns3)cc2)C1 (stereo not given) | 9.2
8 | CCc1nnsc1-c1nc(C(C)C)nn1-c1ccc2c(c1)OCO2 | -9.69
9 | O=C1CC2(CCN(Cc3ncc[nH]3)CC2)CN1Cc1ccc(Cl)cc1 | 5.85
10 | Cc1nc(CCN)cc(N(C)Cc2nc3ccc(F)cc3[nH]2)n1 | -0.581
11 | O=C(Nc1ccccc1OCCc1ccccn1)N1CCOCC(O)C1 (stereo not given) | 4.25
12 | c1cn(Cc2nnc(C3CCN(C4CCCCC4)CC3)n2C2CC2)cn1 | -6.79
13 | C[C@@H]1CN(C(=O)C2CCS(=O)(=O)CC2)CC[C@@]1(O)C1CCOCC1 | -9.34
14 | CC(C)(C)N1CC(C(=O)NCc2noc(Cc3ccccc3)n2)CC1=O (stereo not given) | 0.824
15 | CO[C@H]1CN(C(C)C)C[C@@H]1NC(=O)Nc1cccc(SC)c1 | 2.85
16 | CCN(CC)Cc1cc(C(=O)N2CCC3(CC2)NCCNC3=O)c(C)o1 | 4.01
17 | c1cc2c(cc1C[C@@H]1CC[C@H](CN3CCCOCC3)O1)OCO2 | -12.9
18 | c1ccc2c(c1)CC(CNCc1ccncc1)(N1CCCCC1)C2 | -7.72
19 | CN1CC2(CCN(C(=O)CCCOCc3ccccc3)C2)OC1=O (stereo not given) | 4.49
20 | CN(CCc1ccccn1)[C@@H]1CCN(c2cc(C(N)=O)ccn2)C[C@H]1O | -9.17
21 | COc1cccc([C@@H]2CN(C(=O)c3ccc(C)cc3O)C[C@H]2C(=O)O)c1 | 6.49
22 | CC(=O)N1CCNCC1c1cccc(C(=O)N(C)C)c1 (stereo not given) | 4.45
23 | CN(CCC(F)(F)F)C(=O)c1nc(S(C)(=O)=O)n2ccccc12 | -7.51
24 | CN(C)c1ccc(C(=O)N2CCCN(Cc3cnn(C)c3)CC2)nn1 | -5.28
25 | Cc1cc(C)c(CNC(=O)C2CCN(c3cnccn3)CC2)c(=O)[nH]1 | -10.7
26 | Cc1cc(CN2CCCC2c2c(C)nn(C)c2Cl)no1 (stereo not given) | -6.98
27 | Cc1cnn(CC2CCCN2C(=O)c2cc(C)no2)c1 (stereo not given) | -0.194
28 | CCc1ncc2c(n1)CN(CC(=O)NCCOc1ccccc1)CC2 | -2.11

Row | SMILES | cytotoxicity at 10 µM [%]
29 | COC(=O)c1ccc(N2CCN(CCC(=O)NC(N)=O)C(C)C2)cc1 (stereo not given) | -6.39
30 | CCOc1cc(C(=O)N2CCCC(c3noc(C)n3)C2)ccn1 (stereo not given) | -4.49
31 | CC(C)(C)c1nnc(CN2CCCC(Cn3cncn3)C2)o1 (stereo not given) | -6.31
32 | Cc1nc(C)n(CC2CCCN(CC(=O)Nc3nncs3)C2)n1 (stereo not given) | -3.79
33 | Cc1cc(CN2CCN(C(=O)NC(C)Cn3ccnc3)CC2)no1 (stereo not given) | -8.54
34 | N#CC1(C(=O)N2CCN(Cc3cscn3)CC2)CCCC1 | -8.08
35 | CCc1nc(CN(C(C)=O)C2CCN(Cc3cnc(C)cn3)C2)no1 (stereo not given) | -4.51
36 | CCCC(Nc1c(C#N)c(=O)n(C)c(=O)n1C)c1ccc(F)cc1F (stereo not given) | -13.2
37 | CC(C(=O)Nc1ncccn1)N1CCCN(c2nccs2)CC1 (stereo not given) | -2.55
38 | CCOC(=O)CSc1nnc([C@@H](N)CC(C)C)o1 | 6.76
39 | COc1cccc2[nH]c(C(=O)N3CCNCC3C(N)=O)cc12 (stereo not given) | 4.57
40 | Cc1nc(COC[C@H]2CCC[C@@]23CN(C(C)C)CCO3)cs1 | -86.7
41 | CO[C@H]1CCN(S(=O)(=O)c2cn(C)cn2)[C@H]1Cc1cccnc1 | -9.31
42 | CN(C)C(=O)c1ccc(C2CCCNC2)nc1 (stereo not given) | -20.7
43 | Cn1cc(CN2CCC(F)(F)C3(CCN(c4ncc(F)cn4)C3)C2)cn1 (stereo not given) | 1.2
44 | Cc1cnc(N2CCC3(CC2)COCCN(C(C)C)C3)nc1 | -121
45 | O=C(C1CCCO1)N1CCC2(CC1)COCCN(Cc1cccnc1)C2 (stereo not given) | -108
46 | COCCC(=O)NC1CCN(CC2(c3cccc(F)c3)CCCC2)CC1 | -24.7
47 | O=C1COC2(COCCN(Cc3cccnc3)C2)CN1c1ccoc1 (stereo not given) | 3.22
48 | CN(C)c1ccc(CNCc2cnc(N3CCOCC3)nc2)cn1 | 9.44
49 | CC1=N[C@@]2(CC[C@@H]3CN(CC4CC4)C[C@@H]32)C(=O)N1CC1CC1 | 3.82
50 | O=C(c1n[nH]c2c1CN(C1CCOC1)CC2)N1CCCC1 (stereo not given) | -1.07
51 | c1csc(CN2C[C@H](OCC3CC3)[C@H]3COC[C@H]32)n1 | 2.57
52 | O=C(c1cnccn1)N1CCC(F)(F)C2(CCN(c3ccccn3)C2)C1 (stereo not given) | 11.9
53 | COCC1CC2(CCN(Cc3ccncc3)CC2)CN1C(C)C (stereo not given) | 1.73
54 | CCCn1nccc1NC(=O)CN1CCCC1Cn1cccn1 (stereo not given) | -5.47
55 | O=C1CCCC2=Nc3nonc3NC(c3ccccc3F)C12 (stereo not given) | 1.08
